# Where a SMILES comes first, the peptide text is derived from it. Bridges are numbered along the chain shown (N, C = ends).
# Target: Low-density lipoprotein receptor (Homo sapiens) (UniProt P01130)
# Test: Displacement of S-tagged Ac-DSGL[CMPRLRGC]cDPR-NH2 from human DsRed2-fused LDLR expressed in CHO cells at 10 uM after 1 hr by FRET assay
# Assay type: cell-based
# Conditions: not given; call rule not given here
# How it was run: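 CHO cells stably expressing hLDLR-DsRed2 (Ham-F12, 5% FBS, Geneticin) at 800 000 cells/well were incubated in triplicate with S-tagged reference peptide (10 μM) plus test peptide (10 μM) in Ham-F12/1% BSA, 1 h, 37 °C. Scrambled and untagged peptide controls were included; values are means of at least three points.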
# Sequence of Low-density lipoprotein receptor (Homo sapiens) (P01130 whole entry, the tested form may be a part): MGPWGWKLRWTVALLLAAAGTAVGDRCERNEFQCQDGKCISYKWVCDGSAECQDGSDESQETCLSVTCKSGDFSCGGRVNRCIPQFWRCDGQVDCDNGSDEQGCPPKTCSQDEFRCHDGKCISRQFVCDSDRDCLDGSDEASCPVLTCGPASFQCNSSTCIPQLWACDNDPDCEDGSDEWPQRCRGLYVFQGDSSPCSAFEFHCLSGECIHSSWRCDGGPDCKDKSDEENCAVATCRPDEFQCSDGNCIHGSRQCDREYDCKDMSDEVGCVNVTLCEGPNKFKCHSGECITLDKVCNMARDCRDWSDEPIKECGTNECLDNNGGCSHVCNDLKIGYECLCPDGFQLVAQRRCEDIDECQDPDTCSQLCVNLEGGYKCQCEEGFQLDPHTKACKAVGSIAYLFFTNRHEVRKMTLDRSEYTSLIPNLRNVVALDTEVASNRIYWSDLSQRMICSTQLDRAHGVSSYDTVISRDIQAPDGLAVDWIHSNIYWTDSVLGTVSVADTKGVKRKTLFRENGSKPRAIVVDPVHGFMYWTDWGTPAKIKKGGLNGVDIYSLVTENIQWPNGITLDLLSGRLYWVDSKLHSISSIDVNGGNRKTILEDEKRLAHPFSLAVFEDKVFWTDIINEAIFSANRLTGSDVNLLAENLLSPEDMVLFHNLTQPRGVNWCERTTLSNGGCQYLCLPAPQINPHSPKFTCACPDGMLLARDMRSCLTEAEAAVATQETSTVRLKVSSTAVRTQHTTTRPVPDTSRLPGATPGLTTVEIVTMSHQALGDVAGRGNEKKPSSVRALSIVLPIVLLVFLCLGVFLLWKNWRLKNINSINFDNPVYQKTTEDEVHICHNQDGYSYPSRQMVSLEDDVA
row,inhibition [%],Molecule
1,20,CSCC[C@@H]1NC(=O)[C@@H](NC(=O)[C@H](CC(C)C)NC(=O)CNC(=O)[C@H](CO)NC(=O)[C@H](CC(=O)O)NC(C)=O)CSSC[C@@H](C(=O)N[C@@H](CC(=O)O)C(=O)N2CCC[C@H]2C(=O)N[C@@H](CCCNC(=N)N)C(N)=O)NC(=O)[C@H](C)NC(=O)[C@H](CCCNC(=N)N)NC(=O)[C@H](CC(C)C)NC(=O)[C@H](CCCNC(=N)N)NC(=O)[C@@H]2CCCN2C1=O (Ac-DSGLCMPRLRACDPR-NH2; disulfide 5-12)
2,20,CSCC[C@@H]1NC(=O)[C@@H](NC(=O)[C@H](CC(C)C)NC(=O)CNC(=O)[C@H](C)NC(=O)[C@H](CC(=O)O)NC(C)=O)CSSC[C@@H](C(=O)N[C@@H](CC(=O)O)C(=O)N2CCC[C@H]2C(=O)N[C@@H](CCCNC(=N)N)C(N)=O)NC(=O)CNC(=O)[C@H](CCCNC(=N)N)NC(=O)[C@H](CC(C)C)NC(=O)[C@H](CCCNC(=N)N)NC(=O)[C@@H]2CCCN2C1=O (Ac-DAGLCMPRLRGCDPR-NH2; disulfide 5-12)
3,0,CC(=O)N[C@@H](CC(=O)O)C(=O)N[C@@H](CO)C(=O)NCC(=O)N[C@@H](CC(C)C)C(=O)N[C@H]1CSSC[C@@H](C(=O)N[C@@H](CC(=O)O)C(=O)N2CCC[C@H]2C(=O)N[C@@H](CCCNC(=N)N)C(N)=O)NC(=O)CNC(=O)[C@H](CCCNC(=N)N)NC(=O)[C@H](CC(C)C)NC(=O)[C@H](CCCNC(=N)N)NC(=O)[C@@H]2CCCN2C(=O)[C@H](C)NC1=O (Ac-DSGLCAPRLRGCDPR-NH2; disulfide 5-12)
4,64,CSCC[C@@H]1NC(=O)[C@@H](NC(=O)[C@H](C)NC(=O)CNC(=O)[C@H](CO)NC(=O)[C@H](CC(=O)O)NC(C)=O)CSSC[C@@H](C(=O)N[C@@H](CC(=O)O)C(=O)N2CCC[C@H]2C(=O)N[C@@H](CCCNC(=N)N)C(N)=O)NC(=O)CNC(=O)[C@H](CCCNC(=N)N)NC(=O)[C@H](CC(C)C)NC(=O)[C@H](CCCNC(=N)N)NC(=O)[C@@H]2CCCN2C1=O (Ac-DSGACMPRLRGCDPR-NH2; disulfide 5-12)
5,58,CSCC[C@@H]1NC(=O)[C@@H](NC(=O)[C@H](CC(C)C)NC(=O)[C@H](C)NC(=O)[C@H](CO)NC(=O)[C@H](CC(=O)O)NC(C)=O)CSSC[C@@H](C(=O)N[C@@H](CC(=O)O)C(=O)N2CCC[C@H]2C(=O)N[C@@H](CCCNC(=N)N)C(N)=O)NC(=O)CNC(=O)[C@H](CCCNC(=N)N)NC(=O)[C@H](CC(C)C)NC(=O)[C@H](CCCNC(=N)N)NC(=O)[C@@H]2CCCN2C1=O (Ac-DSALCMPRLRGCDPR-NH2; disulfide 5-12)
6,50,CSCC[C@H](NC(=O)[C@H](CS)NC(=O)[C@H](CC(C)C)NC(=O)CNC(=O)[C@H](CO)NC(=O)[C@H](CC(=O)O)NC(C)=O)C(=O)N1CCC[C@H]1C(=O)N[C@@H](CCCNC(=N)N)C(=O)N[C@@H](CC(C)C)C(=O)N[C@@H](CCCNC(=N)N)C(=O)NCC(=O)N[C@@H](CS)C(=O)N[C@@H](CC(=O)O)C(=O)N1CCC[C@H]1C(=O)N[C@@H](CCCNC(=N)N)C(N)=O
7,39,CSCC[C@@H]1NC(=O)[C@@H](NC(C)=O)CSSC[C@@H](C(N)=O)NC(=O)CNC(=O)[C@H](CCCNC(=N)N)NC(=O)[C@@H]2CCCN2C1=O (Ac-CMPRGC-NH2; disulfide 1-6)
8,52,CSCC[C@@H]1NC(=O)[C@@H](NC(=O)[C@H](CC(C)C)NC(=O)CNC(=O)[C@H](CO)NC(=O)[C@H](CC(=O)O)NC(C)=O)CSSC[C@@H](C(=O)N[C@@H](CC(=O)O)C(=O)N[C@@H](C)C(=O)N[C@@H](CCCNC(=N)N)C(N)=O)NC(=O)CNC(=O)[C@H](CCCNC(=N)N)NC(=O)[C@H](CC(C)C)NC(=O)[C@H](CCCNC(=N)N)NC(=O)[C@@H]2CCCN2C1=O (Ac-DSGLCMPRLRGCDAR-NH2; disulfide 5-12)
9,0,Ac-DSGLSMPRLRGSDPR-NH2

# Test system: not listed separately
# Test: Half life in Swiss mouse plasma
# Assay type: ADME, cell-free
# Conditions: not given
# How it was run: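 Peptide in 0.9% NaCl was spiked into freshly collected Swiss mouse blood at 2 μM nominal (n = 3) and kept at 37 °C for 0, 0.5, 1, 2, 5 and 8 h. Plasma was separated, acidified with formic acid, and protein precipitated with acetonitrile. Analysis was by LC-MS/MS (positive ESI), LLOQ 25-50 nM.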
row,half-life [min],Molecule
1,182,CSCC[C@@H]1NC(=O)[C@H](NC(C)=O)CSSC[C@@H](C(N)=O)NC(=O)CNC(=O)[C@H](CCCNC(=N)N)NC(=O)[C@H](CC(C)C)NC(=O)[C@H](CCCNC(=N)N)NC(=O)[C@@H]2CCCN2C1=O
2,179,CSCC[C@@H]1NC(=O)[C@@H](NC(C)=O)C(C)(C)SSC[C@@H](C(N)=O)NC(=O)CNC(=O)[C@H](CCCNC(=N)N)NC(=O)[C@H](CC(C)C)NC(=O)[C@H](CCCNC(=N)N)NC(=O)[C@@H]2CCCCN2C1=O
3,136,CSCC[C@@H]1NC(=O)[C@H](NC(C)=O)CSSC[C@@H](C(N)=O)NC(=O)CN(C)C(=O)[C@H](CCCNC(=N)N)NC(=O)[C@H](CC(C)C)NC(=O)[C@H](CCCNC(=N)N)NC(=O)[C@@H]2CSCN2C1=O
4,88.2,CSCC[C@@H]1NC(=O)[C@@H](NC(C)=O)CSSC[C@@H](C(N)=O)NC(=O)CNC(=O)[C@H](CCCNC(=N)N)NC(=O)[C@H](CC(C)C)NC(=O)[C@H](CCCNC(=N)N)NC(=O)[C@@H]2CCCN2C1=O
5,102,CSCC[C@@H]1NC(=O)[C@H](NC(C)=O)C(C)(C)SSC[C@@H](C(N)=O)NC(=O)CNC(=O)[C@H](CCCNC(=N)N)NC(=O)[C@H](CC(C)C)NC(=O)[C@H](CCCNC(=N)N)NC(=O)[C@@H]2CCCCN2C1=O
6,174,CSCC[C@@H]1NC(=O)[C@@H](NC(C)=O)C(C)(C)SSC[C@@H](C(N)=O)NC(=O)CN(C)C(=O)[C@H](CCCNC(=N)N)NC(=O)[C@H](CC(C)C)NC(=O)[C@H](CCCNC(=N)N)NC(=O)[C@@H]2CSCN2C1=O
7,108,CSCC[C@@H]1NC(=O)[C@H](NC(C)=O)CSSC[C@@H](C(N)=O)NC(=O)CNC(=O)[C@H](CCCNC(=N)N)NC(=O)[C@H](CC(C)C)NC(=O)[C@H](CCCNC(=N)N)NC(=O)[C@@H]2CSCN2C1=O

# Test system: Mus musculus
# Test: Biodistribution in iv dosed dorsal spinal cord of C57-B16 mouse after 10 mins by real time biphoton microscopic analysis
# Assay type: ADME, organism-based
# Conditions: in vivo
# How it was run: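 C57-Bl6 mice (>7 weeks) anesthetized with ketamine-xylazine (100 mg/kg, 10 mg/kg), T13 laminectomy; 200 μL Rhodamine Red-X-labelled peptide (167 μM in DMSO + PBS) given iv, sometimes with 70 kDa fluorescein dextran. Two-photon imaging (840 nm excitation) of superficial dorsal spinal cord (first 100 μm) from 10 min after injection; scrambled peptide and free dye as controls.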
row,Drug uptake,Molecule
1,Active,CSCC[C@@H]1NC(=O)[C@H](NC(C)=O)CSSC[C@@H](C(N)=O)NC(=O)CNC(=O)[C@H](CCCNC(=N)N)NC(=O)[C@H](CC(C)C)NC(=O)[C@H](CCCNC(=N)N)NC(=O)[C@@H]2CCCN2C1=O
